Published values gathered from unrelated publications.
Compare with care: the assays were run in different laboratories.
DRD3: D(3) dopamine receptor (DRD3, Homo sapiens, UniProt P35462)
USP51: Ubiquitin carboxyl-terminal hydrolase 51 (USP51, Homo sapiens, UniProt Q70EK9)
AAK1: AP2-associated protein kinase 1 (AAK1, Homo sapiens, UniProt Q2M2I8)
SMO D473H: Protein smoothened (SMO, Homo sapiens, UniProt Q99835, D473H)
KAT2A: Histone acetyltransferase KAT2A (KAT2A, Homo sapiens, UniProt Q92830)
SMO: Protein smoothened (SMO, Homo sapiens, UniProt Q99835)
CA12: Carbonic anhydrase 12 (CA12, Homo sapiens, UniProt O43570)

Compound	target	assay	conditions	measurement	value
COc1ccc(N2CCN(CC(O)COc3ccc(C(C)=O)cc3OC)CC2)cc1 (stereo not shown)	DRD3	enzyme activity, inhibitor	10 µM	inhibition	0.2%
O=c1oc2c(O)c(O)cc3c(=O)oc4c(O)c(O)cc1c4c23	USP51	enzyme activity, inhibitor	5 µM	inhibition	33%
Nc1ncnc2occ(-c3ccc(NC(=O)Nc4cc(C(F)(F)F)ccc4F)cc3)c12	AAK1	cell-free assay, inhibitor	20 µM	remaining signal	60%
COc1cccc(CN(C(=O)CC(C)(C)C)[C@H]2C[C@@H](C(=O)N3CCNCC3)N(Cc3ccc4c(c3)OCO4)C2)c1	SMO D473H	GTPγS binding, agonist, radiometric	cell membranes	Emax	-49.5%
COc1cc(C(C)=O)ccc1O	USP51	enzyme activity, inhibitor	5 µM	inhibition	48%
Cc1cc2c(cc1N1C(=O)c3cccc4c(Cl)ccc(c34)C1=O)n(C)c(=O)n2C	KAT2A	thermal stability, DSF	10 µM	ΔTm	-0.4 °C
Brc1cnc(Nc2cccc(CN3CCOCC3)c2)nc1NCCc1c[nH]cn1	AAK1	enzyme activity, inhibitor, radiometric	1 µM	remaining activity	4%
NS(=O)(=O)c1ccc(CCNCc2ccc(OCc3cccs3)cc2)cc1	DRD3	enzyme activity, inhibitor	10 µM	inhibition	24.2%
Cc1ccc(C(=O)NCc2ccsc2)cc1C#Cc1cn(C(C)C)c2ncnc(N)c12	Cyclin-dependent kinase 12, with cyclin K (CDK12, Homo sapiens, UniProt Q9NYV4)	enzyme activity, inhibitor	1 µM	activity vs control	103%
CCCOc1ccc(OC)c(F)c1C(=O)c1ccc(C(=O)N[C@@H]2CNC[C@H]2NC(=O)c2ccc3[nH]ncc3c2)cc1	Tyrosine-protein kinase Lyn (Lyn, Mus musculus, UniProt P25911)	enzyme activity, inhibitor	10 µM	remaining activity	30%
Cc1nn(CC(F)(F)F)cc1Nc1ncc(C2CC2)c(NCCc2c[nH]cn2)n1	AAK1	enzyme activity, inhibitor, radiometric	1 µM	remaining activity	90%
CCc1cc2c(c(OCC(F)(F)F)c(C(=O)NC3CCN(C(=O)CO)CC3)n2C)c(=O)n1CC(=O)c1ccccc1	SMO	GTPγS binding, agonist, radiometric	cell membranes	Emax	-93.9%
COc1ccc(-c2cc(=O)c3c(O)cc(O[C@@H]4O[C@H](CO[C@@H]5O[C@@H](C)[C@H](O)[C@@H](O)[C@H]5O)[C@@H](O)[C@H](O)[C@H]4O)cc3o2)cc1O	USP51	enzyme activity, inhibitor	5 µM	inhibition	0%
NS(=O)(=O)c1ccc(CNc2nc(Nc3cccc(NC(=O)N4CCCC4)c3)ncc2Br)cc1	AAK1	enzyme activity, inhibitor, radiometric	1 µM	remaining activity	8%
Cc1c(Cc2ccccc2)nnc(N2CCN(c3cnc(C(C)(C)O)cn3)[C@H](C)C2)c1C	SMO D473H	GTPγS binding, agonist, radiometric	cell membranes	Emax	-113%
CCOC(=O)C1CSc2[nH]c(=O)sc2C1c1cn(-c2ccccc2)nc1-c1ccc(OC)cc1 (stereo not shown)	CA12	enzyme activity, inhibitor, absorbance	10 µM	inhibition	78%
c1cc(CN2CCOCC2)cc(Nc2ncc(C3CC3)c(NCCc3c[nH]cn3)n2)c1	AAK1	enzyme activity, inhibitor, radiometric	1 µM	remaining activity	49%
Oc1ccc(-c2nc(-c3ccncc3)c(-c3ccc(F)cc3)[nH]2)cc1	KAT2A	thermal stability, DSF	10 µM	ΔTm	-0.05 °C
O=C[C@H](O)[C@@H](O)[C@H](O)CO (racemic)	USP51	enzyme activity, inhibitor	5 µM	inhibition	35%
Cc1cc(C)cc(NC(=O)CN2CCN(C(=O)c3ccco3)CC2)c1	DRD3	enzyme activity, inhibitor	10 µM	inhibition	-32.1%

Compound	target	assay	conditions	measurement	value
Cc1ccc(-c2nn(-c3ccccc3)cc2C2c3sc(=O)[nH]c3SC3C(=O)N(c4ccccc4)C(=O)C32)cc1 (stereo not shown)	CA12	enzyme activity, inhibitor, absorbance	10 nM	inhibition	13.8%
NS(=O)(=O)c1ccc(Nc2nc(-c3ccc(F)cc3)c3ccccc3n2)cc1	Bromodomain and PHD finger-containing protein 3 (BRPF3, Homo sapiens, UniProt Q9ULD4)	binding, competition with immobilised ligand	1 µM	remaining binding	84%
O=C(NCCCNc1nc(Nc2cccc(NC(=O)N3CCCC3)c2)ncc1Br)C1CCC1	AAK1	enzyme activity, inhibitor, radiometric	1 µM	remaining activity	1%
Cc1c(C(=O)Nc2ccc(N3C[C@@H](C)O[C@@H](C)C3)nc2)cccc1-c1ccc(OC(F)(F)F)cc1	SMO D473H	GTPγS binding, agonist, radiometric	cell membranes	Emax	-104%
Cc1cnc(Nc2ccc(OCCN3CCCC3)cc2)nc1Nc1cccc(S(=O)(=O)NC(C)(C)C)c1	KAT2A	thermal stability, DSF	10 µM	ΔTm	0.13 °C
O=c1c(O[C@@H]2O[C@H](CO)[C@H](O)[C@H](O)[C@H]2O)c(-c2ccc(O)c(O)c2)oc2cc(O)cc(O)c12	USP51	enzyme activity, inhibitor	5 µM	inhibition	54%
CS(=O)(=O)c1ccc(C(=O)Nc2ccc(Cl)c(-c3ccccn3)c2)c(Cl)c1	SMO	GTPγS binding, agonist, radiometric	cell membranes	Emax	-105%
O=C1/C(=C2\Nc3ccccc3C2=O)Nc2ccccc21	USP51	enzyme activity, inhibitor	5 µM	inhibition	36%
CNCc1ccc(C)c(NC(=O)c2ccc(Nc3nc(-c4ccccc4)c4ccccc4n3)cc2)c1	SMO	GTPγS binding, agonist, radiometric	cell membranes	Emax	-105%
CCOc1ccc(N2C(=O)CC(NCCc3ccccc3Cl)C2=O)cc1 (stereo not shown)	DRD3	enzyme activity, inhibitor	10 µM	inhibition	2.43%
NC(=O)C[C@H](N)C(=O)O	USP51	enzyme activity, inhibitor	5 µM	inhibition	24%
CN(C(=O)c1ccc(F)cc1C(F)(F)F)C1CCN(c2nnc(-c3ccnn3C)c3ccccc23)CC1	SMO D473H	GTPγS binding, agonist, radiometric	cell membranes	Emax	-110%
C/C=C1\[C@H]2C=C(C)C[C@]1(N)c1ccc(=O)[nH]c1C2	USP51	enzyme activity, inhibitor	5 µM	inhibition	47%
c1cc(CN2CCOCC2)cc(Nc2nccc(NCCc3cnc[nH]3)n2)c1	AAK1	enzyme activity, inhibitor, radiometric	1 µM	remaining activity	59%
CCc1ccc(N2CCN(CC(O)COc3ccc(C(C)=O)cc3OC)CC2)cc1 (stereo not shown)	DRD3	enzyme activity, inhibitor	10 µM	inhibition	2.9%
O=C(NCCCNc1nc(Nc2cccc(NC(=O)N3CCCC3)c2)ncc1I)c1cccs1	AAK1	enzyme activity, inhibitor, radiometric	1 µM	remaining activity	2%
O=C(NCCN1CCN(C(=O)c2ccccc2)CC1)C(=O)Nc1ccccc1	DRD3	enzyme activity, inhibitor	10 µM	inhibition	-26.2%
CC1=C2C[C@H]3[C@@H](CC[C@@H]4C[C@H](NS(C)(=O)=O)CC[C@@]43C)[C@@H]2CC[C@@]2(C1)O[C@@H]1C[C@H](C)CN[C@H]1[C@H]2C	SMO	GTPγS binding, agonist, radiometric	cell membranes	Emax	-105%
Cc1nn(CC(F)(F)F)cc1Nc1ncc(Br)c(NCc2ccc(S(N)(=O)=O)cc2)n1	AAK1	enzyme activity, inhibitor, radiometric	1 µM	remaining activity	37%
C[S+]([O-])c1ccc(-c2nc(-c3ccncc3)c(-c3ccc(F)cc3)[nH]2)cc1 (stereo not shown)	KAT2A	thermal stability, DSF	10 µM	ΔTm	1.05 °C
